Experimental data as given in publication PMC3572763 (Molecular pharmaceutics, 2013).
Where two headings read alike, the source gives them in different places.

Experiments:
[1] = Chemical stability in pH buffers; format: physicochemical; conditions: for T1/2 −pH 6.0: pH 6.0 buffer; for T1/2 −pH 6.0 / T1/2 pH 7.4: value given in h; for T1/2 pH 7.4: pH 7.4 buffer
[2] = system: Caco-2 monolayers; assay: Caco-2 cell monolayers permeability; format: in vitro ADME, human; conditions: A to B
[3] = target: T1, PEPT1 (Homo sapiens, UniProt P46059); assay: [3H]Gly-Sar uptake inhibition in Caco-2 cells; format: cell-based
T1 sequence (P46059 1-708): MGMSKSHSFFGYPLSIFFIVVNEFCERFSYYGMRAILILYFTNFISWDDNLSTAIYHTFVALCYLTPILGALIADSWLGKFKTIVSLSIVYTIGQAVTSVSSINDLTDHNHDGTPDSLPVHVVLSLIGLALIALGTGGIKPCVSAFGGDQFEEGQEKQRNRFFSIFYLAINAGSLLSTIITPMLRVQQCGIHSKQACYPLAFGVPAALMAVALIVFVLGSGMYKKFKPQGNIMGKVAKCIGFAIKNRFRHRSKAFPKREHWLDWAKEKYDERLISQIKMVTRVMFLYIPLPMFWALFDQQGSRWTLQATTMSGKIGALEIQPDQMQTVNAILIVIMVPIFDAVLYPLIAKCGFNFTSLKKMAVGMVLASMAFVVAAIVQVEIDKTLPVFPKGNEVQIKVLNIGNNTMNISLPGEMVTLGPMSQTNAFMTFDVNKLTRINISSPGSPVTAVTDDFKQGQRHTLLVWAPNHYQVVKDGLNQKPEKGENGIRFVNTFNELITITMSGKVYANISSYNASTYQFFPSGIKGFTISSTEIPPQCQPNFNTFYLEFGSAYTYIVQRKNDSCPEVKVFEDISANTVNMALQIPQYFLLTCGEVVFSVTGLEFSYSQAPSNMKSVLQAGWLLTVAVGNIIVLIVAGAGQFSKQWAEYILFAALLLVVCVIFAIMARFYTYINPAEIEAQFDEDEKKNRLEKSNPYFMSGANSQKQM
Outline: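 Caco-2 cells seeded at 5.0 × 10^4/well and grown 10 days. Washed and preincubated 15 min in pH 6.0 MES uptake buffer, then exposed 30 min at 37°C to 10 μM Gly-Sar (~1% [3H]) plus test compound 0.05–5 mM. Cells washed with ice-cold PBS, lysed in MeOH/water 1:1, counted by scintillation; IC50 by nonlinear fit; mean ± SEM, n = 3.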

[4] = target: T1, PEPT1; assay: Direct uptake in PEPT1 over-expressing HeLa cells; format: cell-based; conditions: 1 mM
[5] = system: rat jejunum; assay: Single-pass intestinal; format: in vivo; conditions: rat jejunal perfusion
[6] = mice; for AUC24hr / Cmax / Tmax hrs: GOCarb measured in plasma; for oral bioavailability: 10 mg/kg oral gavage relative to 1 mg/kg IV
[7] = system: human lysosomal neuraminidase; conditions: cited from earlier work
[8] = system: H1N1 NWS/33 strain of influenza; conditions: cited from earlier work
[9] = cited from earlier work
[10] = system: Type A strains; conditions: tissue culture; cited from earlier work
[11] = system: Type B strains; conditions: tissue culture; cited from earlier work
[12] = from literature, cited from earlier work
[13] = literature; cited from earlier work

With CCOC(=O)C1=C[C@@H](OC(CC)CC)[C@H](NC(C)=O)[C@@H](NC(=N)N)C1 [GOC ethyl ester] the “T1/2 −pH 6.0” value [1] was over 20h and the “T1/2 pH 7.4” value [1] was over 20h.
In the case of CCC(CC)O[C@@H]1C=C(C(=O)O)C[C@H](NC(=N)N)[C@H]1NC(C)=O [GOCarb, 4-Guanidine oseltamivir carboxylate], the hydrolysis in buffers ([1]; all pHs, up to 20 hours) is reported as “limited hydrolysis”, the “T1/2 −pH 6.0” value [1] is reported as over 20h and the “T1/2 pH 7.4” value [1] is reported as over 20h. For the same compound, the “permeability across Caco-2 monolayers” value [2] was “negligible permeability”, the “competition with [3H]Gly-Sar” value [3] was “little competition” and the “uptake into transfected or non-transfected cells” value [4] was “virtually no uptake”. The “jejunal permeability” value [5] was “very low permeability”, the “jejunal permeability” value ([5]; listed as parent drug) was “essentially zero permeability” and the “AUC24hr” value ([6]; 1 mg/kg IV) was 487 ± 206 ng·h/mL. For the same compound, the “AUC24hr” value ([6]; 10 mg/kg po-fasted) was 278 ± 52 ng·h/mL, the Cmax ([6]; 10 mg/kg po-fasted) was 50.9 ± 35.8 ng/mL and the Tmax hrs ([6]; 10 mg/kg po-fasted) was 1.3 ± 0.6 h. The “AUC24hr” value ([6]; 10 mg/kg po-fed) was 291 ± 87 ng·h/mL, the Cmax ([6]; 10 mg/kg po-fed) was 65.4 ± 26.8 ng/mL and the Tmax hrs ([6]; 10 mg/kg po-fed) was 3.0 ± 1.2 h. For the same compound, the oral bioavailability ([6]; fasted) was “approximately 5%”, the oral bioavailability ([6]; fed) was “approximately 5%” and the “fold more potent in inhibiting human lysosomal neuraminidase as compared to OC” value [7] was ~ 10 fold. For the same compound, the IC50 ([8]; H1N1 NWS/33 strain of influenza) was 0.9 nM, the “approximate EC50” value ([8]; versus the A/NWS/33 virus, dashed line in Figure 8) was about 5 ng/mL and the intestinal permeability ([9]; in rats) was under 5%. For the same compound, the oral bioavailability ([9]; species not stated in abstract) was 4%, the “fold more potent than OC” value [10] was “approximately 100 fold” and the “fold more potent than OC” value [11] was about 13 fold.
For CC(C)[C@H](N)C(=O)OCCOCn1cnc2c(=O)[nH]c(N)nc21 [Valacyclovir], the “T1/2 −pH 6.0” value ([12]; pH 6.0) is given as “ND^b 69.7 h^c”, the “T1/2 pH 7.4” value ([12]; pH 7.4) is given as “ND^b >8 h^c” and the bioavailability in humans [13] is given as “up to 80%”.
